The results in this text go back to ChEMBL document CHEMBL4765459, “Synthesis and bioactivity of phenyl substituted furan and oxazole carboxylic acid derivatives as potential PDE4 inhibitors” (Eur J Med Chem, 2020).

In assay [1] the target is T1, 3',5'-cyclic-AMP phosphodiesterase 4B (Homo sapiens, UniProt Q07343). Description: Inhibition of human U-937 cells derived PDE4B using [3H] cAMP as substrate measured after 30 mins. Put shortly: (§1)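 Enzyme from human monocyte-derived U937 cells, stored at −20 °C and diluted in triple-distilled water containing BSA. Substrate was [3H]cAMP (300,000 dpm/assay) in 100 mmol/L Tris-HCl pH 8.0 with 5 mmol/L EGTA. Compound added in DMSO. Incubation 30 min at 30 °C. Duplicates run at several compound concentrations.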
T1 sequence (Q07343 whole entry): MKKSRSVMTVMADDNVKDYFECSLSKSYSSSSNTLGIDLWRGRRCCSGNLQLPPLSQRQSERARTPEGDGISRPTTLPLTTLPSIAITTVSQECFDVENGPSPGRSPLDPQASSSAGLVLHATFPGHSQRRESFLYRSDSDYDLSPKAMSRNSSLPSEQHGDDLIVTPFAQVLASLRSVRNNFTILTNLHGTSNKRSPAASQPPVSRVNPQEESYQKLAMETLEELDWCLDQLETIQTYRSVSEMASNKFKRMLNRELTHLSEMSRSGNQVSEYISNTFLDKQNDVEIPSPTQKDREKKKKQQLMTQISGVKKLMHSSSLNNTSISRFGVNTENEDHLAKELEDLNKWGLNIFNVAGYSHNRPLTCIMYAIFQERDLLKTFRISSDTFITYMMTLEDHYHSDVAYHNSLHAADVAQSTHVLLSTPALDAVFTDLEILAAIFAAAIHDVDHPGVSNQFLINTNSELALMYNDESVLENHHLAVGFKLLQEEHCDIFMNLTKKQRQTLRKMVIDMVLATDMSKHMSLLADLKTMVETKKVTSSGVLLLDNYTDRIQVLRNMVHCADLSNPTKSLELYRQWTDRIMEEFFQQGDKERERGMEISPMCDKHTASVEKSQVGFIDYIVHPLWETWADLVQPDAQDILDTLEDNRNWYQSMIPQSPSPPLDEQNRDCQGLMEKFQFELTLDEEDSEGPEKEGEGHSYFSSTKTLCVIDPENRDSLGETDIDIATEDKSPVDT

Assay [2] has as its target T1, 3',5'-cyclic-AMP phosphodiesterase 4B. Description: Inhibition of PDE4B in human PBMC assessed as reduction in LPS-induced TNFalpha release preincubated for 30 mins followed by LPS stimulation and measured after 18 hrs by TR-FRET assay. In short, it runs like this:
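Human PBMCs from buffy coats, blood first diluted 1:1 with saline, isolated on Lymphoprep. Compound pre-incubation 30 min, then LPS stimulation for 18 h. IC50 reported.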

For assay [3], the target named is 3',5'-cyclic-AMP phosphodiesterase 4D (Homo sapiens, UniProt Q08499). Description: Inhibition of human U-937 cells derived PDE4D using [3H] cAMP as substrate measured after 30 mins. In short, it runs like this: as §1
Chain of 3',5'-cyclic-AMP phosphodiesterase 4D (Q08499 whole entry): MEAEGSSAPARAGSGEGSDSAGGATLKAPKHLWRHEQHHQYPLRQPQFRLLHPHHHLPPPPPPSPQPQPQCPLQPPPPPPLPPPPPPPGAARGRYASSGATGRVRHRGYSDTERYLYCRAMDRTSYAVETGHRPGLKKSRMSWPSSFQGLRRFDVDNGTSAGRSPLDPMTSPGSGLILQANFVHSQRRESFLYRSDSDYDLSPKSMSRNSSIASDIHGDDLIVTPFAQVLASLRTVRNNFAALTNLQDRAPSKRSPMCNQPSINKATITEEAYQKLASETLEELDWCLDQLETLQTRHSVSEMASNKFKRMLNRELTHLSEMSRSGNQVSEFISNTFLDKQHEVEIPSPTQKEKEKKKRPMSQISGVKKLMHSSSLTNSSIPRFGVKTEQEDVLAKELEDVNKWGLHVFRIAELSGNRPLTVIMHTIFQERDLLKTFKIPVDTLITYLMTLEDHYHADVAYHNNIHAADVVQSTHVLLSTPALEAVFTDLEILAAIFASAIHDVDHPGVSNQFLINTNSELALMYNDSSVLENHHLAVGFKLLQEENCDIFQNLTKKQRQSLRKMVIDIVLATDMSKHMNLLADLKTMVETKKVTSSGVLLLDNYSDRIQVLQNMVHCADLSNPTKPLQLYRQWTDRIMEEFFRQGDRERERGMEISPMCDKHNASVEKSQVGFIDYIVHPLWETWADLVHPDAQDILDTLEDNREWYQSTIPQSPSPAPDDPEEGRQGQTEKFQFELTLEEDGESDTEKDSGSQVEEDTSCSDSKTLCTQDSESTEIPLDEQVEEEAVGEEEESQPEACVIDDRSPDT
The species entered for assay [4] is Homo sapiens. Description: Selectivity ratio of IC50 for inhibition of human U937 cells derived PDE4D to inhibition of human U937 cells derived PDE4B.
In assay [5] the test system is Mus musculus. Description: Antiinflammatory activity in LPS induced Swiss albino mouse model of sepsis assessed as inhibition of TNFalpha production at 10 mg/kg, po preincubated for 30 mins followed by LPS stimulation and measured after 90 mins by ELISA relative to control. Format: functional. The conditions noted are these: 2 h, time 120 min. Put shortly: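 Female Swiss albino mice, weight-matched, n = 6 per group, fasted 20 h with water available. Oral dosing in 0.5% Tween 80 / 0.25% sodium carboxymethylcellulose, with vehicle-only controls. 500 µg E. coli LPS (B4) in phosphate buffer given i.p. 30 min later. Retro-orbital bleed 90 min after LPS. Serum spun 4000 rpm for 20 min, held at 4 °C overnight, then TNF-α measured by mouse ELISA kit.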
(In general: An ELISA detects its analyte on a solid surface through an enzyme-linked reagent.)

Assay [6] has as its system Rattus norvegicus. Description: Antiinflammatory activity in LPS induced Sprague-Dawley rat model of asthma and COPD assessed as inhibition of neutrophilia at 10 mg/kg, po preincubated for 30 mins followed by LPS stimulation and measured after 6 hrs relative to control. It is filed as functional. The conditions noted are these: time 6.5 hrs. Put shortly:
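Male Sprague Dawley rats, acclimatized one week and randomized by body weight, n = 6 per group. Compound given orally, suspended in 0.25% sodium carboxymethylcellulose, half an hour before LPS exposure. Bronchoalveolar lavage done 6 h after LPS. Total cell count and differential leukocyte count compared with control.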

Broadly, the IC50 is the concentration at which inhibition is half-maximal. On to `N#C/N=C1/SCCN1C(=O)c1ccc(-c2c(F)cccc2F)o1`, for which the figures for the IC50 in assay [1], in assay [2] and in assay [3] were 22.1 µM, 60.1 µM and 88.6 µM, respectively. The Ratio IC50 in assay [4] is 4.01.
On the same counts, the results for `Cc1ccc(-c2ccc(CN3CCS/C3=N/C#N)o2)cc1` are 20.1 µM, 53.9 µM, 121 µM and 6.04.
As to `N#C/N=C1/SCCN1C(=O)c1coc(-c2ccccc2F)n1`, the IC50 in assay [1] came to 52.8 µM; in assay [2], 92.8 µM.
In general, inhibition in vivo refers to the drop in the measured response relative to a control, in per cent. With `COc1ccc(C2CNC(=O)C2)cc1OC1CCCC1` (stereo not drawn) [ROLIPRAM], the inhibition in vivo at 10 mg/kg was determined as 45.3% in assay [5] and 36.8% in assay [6].
Consider `N#C/N=C1/SCCN1C(=O)c1ccc(-c2ccccc2Cl)o1`, for which the results for the IC50 in assay [1] and in assay [2] were 62.8 µM and 123 µM, respectively.
The corresponding values for `N#C/N=C1/SCCN1C(=O)c1coc(-c2ccccc2Cl)n1` are 40.3 µM and 101 µM.
Consider `N#C/N=C1/SCCN1Cc1ccc(-c2c(F)cccc2F)o1`, for which the IC50 worked out at 45.7 µM in assay [1], 82.3 µM in assay [2] and 160 µM in assay [3]. The Ratio IC50 in assay [4] is 3.49.
For `N#C/N=C1/SCCN1C(=O)c1ccc(-c2ccc(Br)cc2)o1`, the figures for the IC50 in assay [1] and in assay [2] were 49.6 µM and 139 µM, respectively.
Turning to `N#C/N=C1/SCCN1C(=O)c1ccc(-c2ccccc2)o1`, the IC50 in assay [1] came out at 111 µM; in assay [2] it was 170 µM.
On the same counts, the results for `N#C/N=C1/SCCN1C(=O)c1coc(-c2ccc(Br)cc2)n1` are 46.7 µM and 131 µM.
On to `N#C/N=C1/SCCN1Cc1ccc(-c2ccc(Br)cc2)o1`, for which the IC50 is 52.7 µM in assay [1] and 156 µM in assay [2].
Consider `N#C/N=C1/SCCN1C(=O)c1ccc(-c2ccc(Cl)cc2)o1`, for which the results for the IC50 in assay [1], in assay [2] and in assay [3] were 6.6 µM, 35.6 µM and 26.4 µM, respectively. Also, the Ratio IC50 in assay [4] amounted to 4.
For `Cc1ccc(-c2ccc(C(=O)N3CCS/C3=N/C#N)o2)cc1`, the IC50 in assay [1] was found to be 12.5 µM; in assay [2] it was 41.3 µM; in assay [3], 54.3 µM. Besides, the Ratio IC50 in assay [4] is 4.34.
The corresponding values for `Cc1ccc(-c2nc(C(=O)N3CCS/C3=N/C#N)co2)cc1` are 9.2 µM, 35.2 µM, 66.9 µM and 7.27.
Consider `COc1ccc(-c2ccc(CN3CCS/C3=N/C#N)o2)cc1`, for which the IC50 in assay [1] amounted to 9.6 µM; in assay [2], 36.8 µM; in assay [3] it was 32.8 µM. In addition, the values for the inhibition in vivo at 10 mg/kg in assay [5] and in assay [6] were 31.2% and 28.7%, respectively. Also, the Ratio IC50 in assay [4] came to 3.42.
For `N#C/N=C1/SCCN1Cc1ccc(-c2ccccc2F)o1`, the results for the IC50 in assay [1] and in assay [2] were 85.6 µM and 121 µM, respectively.
With `COc1ccc(-c2nc(C(=O)N3CCS/C3=N/C#N)co2)cc1`, the figures for the half-inhibitory concentration (IC50) in assay [1], in assay [2] and in assay [3] were 1.4 µM, 11.8 µM and 15.7 µM, respectively. For the same compound, the inhibition in vivo at 10 mg/kg stood at 52.6% in assay [5] and 42.1% in assay [6]. The Ratio IC50 in assay [4] is 11.2.
In the case of `N#C/N=C1/SCCN1C(=O)c1ccc(-c2ccc(F)cc2)o1`, the concentration for half-maximal inhibition (IC50) in assay [1] is 11.3 µM; in assay [2], 29.8 µM; in assay [3], 55.7 µM. Besides, the Ratio IC50 in assay [4] worked out at 4.93.
On the same counts, the results for `N#C/N=C1/SCCN1Cc1ccc(-c2ccc(F)cc2)o1` are 18.9 µM, 45.8 µM, 111 µM and 5.85.
Turning to `COc1ccc(-c2ccc(C(=O)N3CCS/C3=N/C#N)o2)cc1`, the IC50 in assay [1] came to 2.8 µM; in assay [2], 15.3 µM; in assay [3], 18.7 µM. Moreover, the inhibition in vivo at 10 mg/kg came out at 40.5% in assay [5] and 33.8% in assay [6]. Further, the Ratio IC50 in assay [4] was found to be 6.68.
Take `N#C/N=C1/SCCN1C(=O)c1coc(-c2cccc(Cl)c2)n1`: the IC50 in assay [1] came out at 18.1 µM; in assay [2] it was 62.5 µM; in assay [3], 102 µM. Further, the Ratio IC50 in assay [4] was found to be 5.66.
As to `N#C/N=C1/SCCN1C(=O)c1ccc(-c2ccccc2F)o1`, the 50% inhibitory concentration (IC50) was found to be 62.4 µM in assay [1] and 110 µM in assay [2].
The corresponding values for `N#C/N=C1/SCCN1Cc1ccc(-c2cccc(Cl)c2)o1` are 62.8 µM and 89.7 µM.
For `N#C/N=C1/SCCN1Cc1ccc(-c2ccc(Cl)cc2)o1`, the IC50 amounted to 15.7 µM in assay [1], 44.2 µM in assay [2] and 58.3 µM in assay [3]. Further, the Ratio IC50 in assay [4] is 3.71.
As to `N#C/N=C1/SCCN1C(=O)c1ccc(-c2cccc(Cl)c2)o1`, the results for the IC50 in assay [1], in assay [2] and in assay [3] were 29.4 µM, 74.3 µM and 99.8 µM, respectively. Besides, in assay [4], the Ratio IC50 came out at 3.39.
As to `N#C/N=C1/SCCN1Cc1ccc(-c2ccccc2Cl)o1`, the IC50 in assay [1] was determined as 102 µM; in assay [2], 149 µM.
For `N#C/N=C1/SCCN1C(=O)c1coc(-c2c(F)cccc2F)n1`, the IC50 in assay [1] was 16.3 µM; in assay [2], 49.3 µM; in assay [3], 98.7 µM. Further, the Ratio IC50 in assay [4] is 6.06.
With `N#C/N=C1/SCCN1C(=O)c1coc(-c2ccccc2)n1`, the IC50 in assay [1] came to 71.2 µM; in assay [2] it was 142 µM.
Take `N#C/N=C1/SCCN1C(=O)c1coc(-c2ccc(Cl)cc2)n1`: the IC50 in assay [1] was found to be 3.6 µM; in assay [2], 27.2 µM; in assay [3], 26.8 µM. In addition, in assay [4], the Ratio IC50 was 7.44.
Turning to `N#C/N=C1/SCCN1C(=O)c1ccc(-c2cccc(F)c2)o1`, the IC50 worked out at 37.8 µM in assay [1] and 72.6 µM in assay [2].
As for `N#C/N=C1/SCCN1C(=O)c1coc(-c2ccc(F)cc2)n1`, the values for the IC50 in assay [1], in assay [2] and in assay [3] were 6.8 µM, 22.1 µM and 45.9 µM, respectively. Also, the Ratio IC50 in assay [4] stood at 6.75.
Regarding `N#C/N=C1/SCCN1Cc1ccc(-c2cccc(F)c2)o1`, the values for the IC50 in assay [1] and in assay [2] were 59.7 µM and 89.5 µM, respectively.
On to `N#C/N=C1/SCCN1C(=O)c1coc(-c2cccc(F)c2)n1`, for which the results for the IC50 in assay [1] and in assay [2] were 27.6 µM and 64.3 µM, respectively.
The corresponding values for `N#C/N=C1/SCCN1Cc1ccc(-c2ccccc2)o1` are 162 µM and 199 µM.
